From ChEMBL document CHEMBL1138907, “Synthesis, hydrolyses and dermal delivery of N-alkyl-N-alkyloxycarbonylaminomethyl (NANAOCAM) derivatives of phenol, imide and thiol containing drugs” (Bioorg Med Chem Lett, 2006)
Values after ≈ are worked out from the molar mass of the structure shown.

What was measured:
[1] = Half life of the compound; format: ADME
Method in brief: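 Hydrolysis in aqueous buffer, followed by UV absorbance in a cuvette at about 10^-5 M final substrate. For the phenol derivatives, runs were at 46 °C in pH 8.8 buffer because hydrolysis at 32 °C was too slow. Half-lives were taken from plots of log(A∞ − At), or its negative, versus time.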

[2] = Dissociation constant, pKa of the compound; format: physicochemical
[3] = Ratio for partition coefficient, log K in IPM to buffer at pH 4; format: physicochemical; details: IPM/pH 4.0 buffer
[4] = Aqueous solubility of the compound; format: physicochemical; details: water
[5] = Solubility in IPM; format: physicochemical

SMILES | half-life [1] [h] | pKa [2] | log K [3] | solubility [4] [µM] | solubility ([5]; IPM, read-out: Solubility) [µM] | solubility [5] [µM]
COC(=O)N(C)CSc1[nH]cnc2ncnc1-2 | 0.317 | 7.5 | 0.03 | 1450 (≈ 367 µg/mL) | 1350 (≈ 342 µg/mL) | –
CCOC(=O)c1ccc(N(COc2ccc([N+](=O)[O-])cc2)C(=O)OC)cc1 | > 24 | – | – | – | – | –
COC(=O)N(COc1ccc([N+](=O)[O-])cc1)c1ccc(OC)cc1 | 6.67 | – | – | – | – | –
COC(=O)N(C)Cn1cnc2c1c(=O)n(C)c(=O)n2C | 7 | 8.6 | -0.04 | 9330 (≈ 2620 µg/mL) | 2690 (≈ 757 µg/mL) | –
COC(=O)N(COc1ccc([N+](=O)[O-])cc1)c1ccccc1 | 8.65 | – | – | – | – | –
Sc1ncnc2nc[nH]c12 [MERCAPTOPURINE ANHYDROUS] | – | – | -1.75 | 1120 (≈ 170 µg/mL) | 20 (≈ 3.04 µg/mL) | –
Cn1c(=O)c2[nH]cnc2n(C)c1=O.O [THEOPHYLLINE] | – | – | -0.51 | 46000 | 340 | –

The next lines start with the values.

half-life [1] [h] | pKa [2] | log K [3] | solubility [4] [µM] | solubility ([5]; IPM, read-out: Solubility) [µM] | solubility [5] [µM] | SMILES
0.00367 | 5.03 | – | – | – | – | COC(=O)N(C)COC(=O)c1ccc(N(C)C)cc1
3.15 | 8.05 | – | – | – | – | COC(=O)N(C)COc1ccc(C(C)=O)cc1
4.83 | 8.47 | – | – | – | – | COC(=O)c1ccc(OCN(C)C(=O)OC)cc1
2.48 | 7.95 | – | – | – | – | COC(=O)N(C)COc1ccc(C#N)cc1
60 | 9.5 | -0.45 | 45700 (≈ 11500 µg/mL) | 14100 (≈ 3560 µg/mL) | – | COC(=O)N(C)COc1ccc(NC(C)=O)cc1
0.367 | 7.14 | – | – | – | – | COC(=O)N(C)COc1ccc([N+](=O)[O-])cc1
1.25 | 7.66 | – | – | – | – | COC(=O)N(C)COc1ccc(C=O)cc1
0.2 | 6.79 | – | – | – | – | COC(=O)N(C)COc1ccccc1C=O
– | – | -1.72 | 100000 (≈ 15100 µg/mL) | – | 1910 (≈ 289 µg/mL) | CC(=O)Nc1ccc(O)cc1 [ACETAMINOPHEN]
